Data published in ChEMBL document CHEMBL4033712, “Synthesis and biological evaluation of new C-12(α/β)-(N-) sulfamoyl-phenylamino-14-deoxy-andrographolide derivatives as potent anti-cancer agents” (Bioorg Med Chem Lett, 2017).

Columns and labels:
Type in all cases: functional
[1] = test system: SF-268; assay: Growth inhibition of human SF268 cells incubated for 48 hrs by sulforhodamine B assay; conditions: SF-268, 48 h
How it was run: (§1)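 NCI 60 human tumour cell line panel, five-dose study at 0.01, 0.1, 1, 10 and 100 µM, 48 h incubation. Sulforhodamine B protein-binding dye end point. GI50 (50% decrease in net cell growth), TGI (total growth inhibition) and LC50 (net 50% loss of initial cells) read from log concentration versus % growth inhibition curves.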

[2] = test system: OVCAR-4; assay: Growth inhibition of human OVCAR4 cells incubated for 48 hrs by sulforhodamine B assay; conditions: OVCAR-4, 48 h
How it was run: (§2)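 NCI-60 five-dose screen at 0.01, 0.1, 1, 10 and 100 µM, 48 h incubation, sulforhodamine B end point. GI50 (50% decrease in net growth), TGI (total growth inhibition) and LC50 (net 50% loss of initial cells) taken from log concentration versus % growth inhibition curves.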

[3] = test system: NCI-H23; assay: Growth inhibition of human NCI-H23 cells incubated for 48 hrs by sulforhodamine B assay; conditions: NCI-H23, 48 h; how it was run: as §2
[4] = test system: MDA-MB-231; assay: Growth inhibition of human MDA-MB-231 cells incubated for 48 hrs by sulforhodamine B assay; conditions: MDA-MB-231, 48 h; how it was run: as §2
[5] = test system: ACHN; assay: Growth inhibition of human ACHN cells incubated for 48 hrs by sulforhodamine B assay; how it was run: as §2
[6] = test system: DU-145; assay: Growth inhibition of human DU145 cells incubated for 48 hrs by sulforhodamine B assay; conditions: DU-145, 48 h; how it was run: as §2
[7] = test system: MOLT-4; assay: Growth inhibition of human MOLT4 cells incubated for 48 hrs by sulforhodamine B assay; conditions: MOLT-4, 48 h; how it was run: as §2
[8] = test system: SR; assay: Growth inhibition of human SR cells incubated for 48 hrs by sulforhodamine B assay; how it was run: as §1
[9] = test system: SF-539; assay: Anticancer activity against human SF539 cells assessed as cell growth at 10 uM after 48 hrs by sulforhodamine B assay relative to control; conditions: SF-539, 48 h, read-out: Activity
How it was run: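 Single-dose NCI-60 panel screen: compound added at 10 µM and the culture incubated 48 h. The end point was read by protein staining with sulforhodamine B. The value is percent growth of treated cells relative to untreated control cells, reported as a mean graph across the panel.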

[10] = test system: A498; assay: Growth inhibition of human A498 cells incubated for 48 hrs by sulforhodamine B assay; conditions: A498, 48 h; how it was run: as §2
[11] = test system: NCI-H460; assay: Growth inhibition of human NCI-H460 cells incubated for 48 hrs by sulforhodamine B assay; conditions: NCI-H460, 48 h; how it was run: as §2
[12] = test system: NCI-H226; assay: Growth inhibition of human NCI-H226 cells incubated for 48 hrs by sulforhodamine B assay; conditions: NCI-H226, 48 h; how it was run: as §2
[13] = test system: HOP-62; assay: Growth inhibition of human HOP62 cells incubated for 48 hrs by sulforhodamine B assay; conditions: HOP-62, 48 h; how it was run: as §2
[14] = test system: CAKI-1; assay: Growth inhibition of human Caki1 cells incubated for 48 hrs by sulforhodamine B assay; conditions: CAKI-1, 48 h; how it was run: as §2
[15] = test system: SW-620; assay: Growth inhibition of human SW620 cells incubated for 48 hrs by sulforhodamine B assay; conditions: SW-620, 48 h; how it was run: as §1
[16] = test system: UO-31; assay: Growth inhibition of human UO31 cells incubated for 48 hrs by sulforhodamine B assay; conditions: UO-31, 48 h; how it was run: as §1
[17] = test system: RPMI-8226; assay: Growth inhibition of human RPMI8226 cells incubated for 48 hrs by sulforhodamine B assay; conditions: RPMI-8226, 48 h; how it was run: as §1
[18] = test system: UACC-62; assay: Growth inhibition of human UACC62 cells incubated for 48 hrs by sulforhodamine B assay; conditions: UACC-62, 48 h; how it was run: as §1
[19] = test system: HT-29; assay: Growth inhibition of human HT-29 cells incubated for 48 hrs by sulforhodamine B assay; conditions: HT-29, 48 h; how it was run: as §2
[20] = test system: UACC-257; assay: Growth inhibition of human UACC257 cells incubated for 48 hrs by sulforhodamine B assay; conditions: UACC-257, 48 h; how it was run: as §1
[21] = test system: SN12C; assay: Growth inhibition of human SN12C cells incubated for 48 hrs by sulforhodamine B assay; how it was run: as §1
[22] = test system: LOX IMVI; assay: Growth inhibition of human LOXIMVI cells incubated for 48 hrs by sulforhodamine B assay; how it was run: as §2
[23] = test system: SNB-75; assay: Growth inhibition of human SNB75 cells incubated for 48 hrs by sulforhodamine B assay; conditions: SNB-75, 48 h; how it was run: as §1
[24] = test system: CCRF-CEM; assay: Growth inhibition of human CCRF-CEM cells incubated for 48 hrs by sulforhodamine B assay; how it was run: as §2
[25] = test system: IGROV-1; assay: Growth inhibition of human IGROV1 cells incubated for 48 hrs by sulforhodamine B assay; conditions: IGROV-1, 48 h; how it was run: as §2
[26] = test system: U-251; assay: Growth inhibition of human U251 cells incubated for 48 hrs by sulforhodamine B assay; conditions: U-251, 48 h; how it was run: as §1
[27] = test system: OVCAR-5; assay: Growth inhibition of human OVCAR5 cells incubated for 48 hrs by sulforhodamine B assay; conditions: OVCAR-5, 48 h; how it was run: as §2
[28] = read-out: LC50 (the source's name)

## C=C1CC[C@@H]2[C@](C)(COC(C)=O)[C@H](OC(C)=O)CC[C@@]2(C)[C@H]1CC(Nc1ccc(S(=O)(=O)Nc2cc(C)on2)cc1)C1=CCOC1=O (stereo partly drawn)
[1]
  GI50: 2.35 µM
  TGI: 6.11 µM
[1]; [28]
  CC50: 32.9 µM
[2]
  GI50: 2.91 µM
  LC50: 35.1 µM
  TGI: 10.5 µM
[3]
  GI50: 2.31 µM
  TGI: 5.9 µM
[3]; [28]
  CC50: 31.4 µM
[4]
  GI50: 2.22 µM
  LC50 (concentration giving net 50% loss of initial cells): 17.1 µM
  TGI: 5.11 µM
[5]
  GI50: 1.71 µM
  TGI: 3.48 µM
[5]; [28]
  CC50: 7.05 µM
[6]
  GI50: 2.43 µM
  TGI: 6.53 µM
[6]; [28]
  CC50: 23 µM
[7]
  GI50: 2.12 µM
  TGI: 6.39 µM
[7]; [28]
  CC50: > 100 µM
[8]
  GI50: 0.37 µM
  TGI: 3.36 µM
[8]; [28]
  CC50: > 100 µM
[9]
  growth at 10 µM: 6.3%
[10]
  GI50: 7.69 µM
  LC50 (concentration giving net 50% loss of initial cells): 45 µM
  TGI: 20.3 µM
[11]
  GI50: 2.35 µM
  TGI: 5.7 µM
[11]; [28]
  CC50: 27.7 µM
[12]
  GI50: 1.81 µM
  TGI: 3.85 µM
[13]
  GI50: 8.88 µM
  TGI: 22.9 µM
[13]; [28]
  CC50: 56.9 µM
[14]
  GI50: 4.14 µM
  TGI: 14.7 µM
[14]; [28]
  CC50: 38.6 µM
[15]
  GI50: 1.32 µM
  TGI: 2.91 µM
[15]; [28]
  CC50: 6.44 µM
[16]
  GI50: 1.69 µM
  LC50 (concentration giving net 50% loss of initial cells): 7.33 µM
  TGI: 3.52 µM
[17]
  GI50: 1.54 µM
  TGI: 5.42 µM
[17]; [28]
  CC50: > 100 µM
[18]
  GI50: 2.13 µM
  TGI: 7.06 µM
[18]; [28]
  CC50: 30.5 µM
[19]
  GI50: 1.58 µM
  TGI: 3.09 µM
[19]; [28]
  CC50: 6.04 µM
[20]
  GI50: 2.95 µM
  TGI: 6.19 µM
[20]; [28]
  CC50: 18.7 µM
[21]
  GI50: 1.73 µM
  TGI: 4.52 µM
[21]; [28]
  CC50: 20.7 µM
[22]
  GI50: 1.18 µM
  TGI: 2.54 µM
[22]; [28]
  CC50: 5.46 µM
[23]
  GI50: 2.03 µM
  TGI: 11.5 µM
[23]; [28]
  CC50: 33.9 µM
[24]
  GI50: 0.47 µM
  TGI: 2.71 µM
[24]; [28]
  CC50: > 100 µM
[25]
  GI50: 2.36 µM
  TGI: 6.51 µM
[25]; [28]
  CC50: 76.2 µM
[26]
  GI50: 1.89 µM
  TGI: 3.4 µM
[26]; [28]
  CC50: 6.12 µM
[27]
  GI50: 2.16 µM
  LC50 (concentration causing net 50% loss of initial cells): 7.61 µM
  TGI: 4.05 µM
